Tests used:
[1] = folding enthalpy; higher = less favourable; fluorescence melt of hairpins on a sequencing array, two-state fit; conditions: sodium 0.088 M
Procedure, shortened: (§1)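 Folding enthalpy and melting temperature were estimated with bootstrapped two-state fits and combined across four replicates by inverse-variance weighting, with fitted temperatures raised by 9.35 °C to match UV melts. The data were Cy3 fluorescence of library hairpins, with annealed Cy3 and quencher oligos, on a sequenced MiSeq flow cell in 50 mM Na-HEPES pH 8.0, 25 mM NaCl, imaged in 2.5 °C steps up to 60 °C and normalised to pre-quench Cy3 and control constructs.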

[2] = melting temperature; fluorescence melt of hairpins on a sequencing array, two-state fit, raised by 9.35 °C to match UV melts; conditions: sodium 0.088 M
Procedure, shortened: as §1

GCGCCGCCGAAAGGCCGC (((..(((....))))))
folding enthalpy [1]: -15.2 kcal/mol | Tm [2]: 56.3 °C

GCTGCCGAAAGGCTCAGC ((((((....)))..)))
folding enthalpy [1]: -15 kcal/mol | Tm [2]: 44.4 °C

GGCCAGCGAAAGCTGCC (((.(((....))))))
folding enthalpy [1]: -16 kcal/mol | Tm [2]: 60 °C

GCTGGGCGAAAGCACTGC ((.(.((....)).).))
folding enthalpy [1]: -29.4 kcal/mol | Tm [2]: 61.3 °C

GTTAAGCGAAAGCTCAAC (((.(((....))).)))
folding enthalpy [1]: -16.7 kcal/mol | Tm [2]: 37.6 °C

GAGTGCGAAAGCATTCTC ((((((....)))..)))
folding enthalpy [1]: -21.5 kcal/mol | Tm [2]: 52.3 °C

GATCGTCATCACGATC ((((((....))))))
folding enthalpy [1]: -43.8 kcal/mol | Tm [2]: 52.2 °C

GTATTAGGAAACTAATAC (((((((....)))))))
folding enthalpy [1]: -38 kcal/mol | Tm [2]: 46.3 °C

GCTGATGAAAATCAGC ((((((....))))))
folding enthalpy [1]: -35.8 kcal/mol | Tm [2]: 60.6 °C

GATCTCATCCGAGATC ((((((....))))))
folding enthalpy [1]: -39.2 kcal/mol | Tm [2]: 53.2 °C

GACGCGGGAAACCGTGTC (((.(((....))).)))
folding enthalpy [1]: -39.4 kcal/mol | Tm [2]: 58.2 °C

GACTTGGGAAACTAGGTC (((.(.(....).).)))
folding enthalpy [1]: -9.69 kcal/mol | Tm [2]: 25.4 °C

GAACTCCGAAAGGATTTC (((.(((....))).)))
folding enthalpy [1]: -23.5 kcal/mol | Tm [2]: 35.2 °C

GTTGGCGGAAACGTCGAC ((.(.((....)).).))
folding enthalpy [1]: -19.1 kcal/mol | Tm [2]: 47.6 °C

GGTGGTGGAAACACTACC (((.(((....))).)))
folding enthalpy [1]: -29.8 kcal/mol | Tm [2]: 52.9 °C

GCAGTGCGAAAGCAGGGC ((..(((....)))..))
folding enthalpy [1]: -21.6 kcal/mol | Tm [2]: 58.4 °C

GGTGGTGGAAACACTGCC ((..(((....)))..))
folding enthalpy [1]: -25.5 kcal/mol | Tm [2]: 47.2 °C

GCACGGCGAAAGCCCCGC ((..(((....)))..))
folding enthalpy [1]: -8.33 kcal/mol | Tm [2]: 32.2 °C

GTGGTGGGAAACCATCAC (((.(((....))).)))
folding enthalpy [1]: -43.1 kcal/mol | Tm [2]: 51.2 °C

GTTGCCGAAAGGCAGAAC ((((((....)))..)))
folding enthalpy [1]: -8.61 kcal/mol | Tm [2]: 37.3 °C

GACTAACGAAAGTTCGTC (((.(((....))).)))
folding enthalpy [1]: -30.5 kcal/mol | Tm [2]: 42.5 °C

GATCCCTTTAGGGATC ((((((....))))))
folding enthalpy [1]: -39.3 kcal/mol | Tm [2]: 68.9 °C

GTAGCGGGAAACTGCTGC (.(((.(....).))).)
folding enthalpy [1]: -22.6 kcal/mol | Tm [2]: 44.2 °C

CGACGCGGAAACGCTCG (((.(((....))))))
folding enthalpy [1]: -21.8 kcal/mol | Tm [2]: 49.3 °C

GTGGGCGAAAGCCGTCAC ((((((....)))..)))
folding enthalpy [1]: -13.2 kcal/mol | Tm [2]: 36.9 °C

GAATGCGAAAGCAGGTTC ((((((....)))..)))
folding enthalpy [1]: -8.65 kcal/mol | Tm [2]: 30.4 °C

GTCGCCGAAAGGCGAGAC ((((((....)))..)))
folding enthalpy [1]: -7.32 kcal/mol | Tm [2]: 51.8 °C

GCCGGGCCGAAAGGCGGC (((..(((....))))))
folding enthalpy [1]: -17.6 kcal/mol | Tm [2]: 59.4 °C

GGCTTCCGAAAGGATGCC (((.(((....))).)))
folding enthalpy [1]: -48.9 kcal/mol | Tm [2]: 62 °C

GGAGTTGGAAACAACTTC (.(((((....))))).)
folding enthalpy [1]: -31.1 kcal/mol | Tm [2]: 47.5 °C

GCCCGAGGAAACTCAGGC (((.(((....))).)))
folding enthalpy [1]: -27.2 kcal/mol | Tm [2]: 45.1 °C

GTTCTCACGAAAGTGAAC (((..(((....))))))
folding enthalpy [1]: -10.9 kcal/mol | Tm [2]: 31.6 °C

GAAGCCGAAAGGCTTTC ((((((....))).)))
folding enthalpy [1]: -11.1 kcal/mol | Tm [2]: 54.2 °C

GATCCCTCAGGGATC ((((((...))))))
folding enthalpy [1]: -37.2 kcal/mol | Tm [2]: 65 °C

GCGATCGAAAGATCACGC ((((((....)))..)))
folding enthalpy [1]: -21.7 kcal/mol | Tm [2]: 48.2 °C

GCAACGCGAAAGCTGTGC (((..((....))..)))
folding enthalpy [1]: -15.2 kcal/mol | Tm [2]: 48.9 °C

GAGCACGAAAGTGCACTC ((((((....)))..)))
folding enthalpy [1]: -11.9 kcal/mol | Tm [2]: 58 °C

GTCTGCTCGAAAGAGGAC (((..(((....))))))
folding enthalpy [1]: -18.1 kcal/mol | Tm [2]: 31.3 °C

GGCCGGCCGAAAGGCGCC (((..(((....))))))
folding enthalpy [1]: -15.1 kcal/mol | Tm [2]: 57.3 °C

GACGATGGAAACATCGTC (((((((....)))))))
folding enthalpy [1]: -41.7 kcal/mol | Tm [2]: 67.9 °C

GCGGCACCGAAAGGTCGC (((..(((....))))))
folding enthalpy [1]: -21.1 kcal/mol | Tm [2]: 54.4 °C

GGGTATACGAAAGTACCC (((..(((....))))))
folding enthalpy [1]: -24.4 kcal/mol | Tm [2]: 45.6 °C

GCAGCTCGAAAGAGATGC (((.(((....))).)))
folding enthalpy [1]: -42.1 kcal/mol | Tm [2]: 68.6 °C

GATCAACGAAAGTTATC (((.(((....))))))
folding enthalpy [1]: -9.84 kcal/mol | Tm [2]: 25.4 °C

GGAACACCGAAAGGTTCC (((..(((....))))))
folding enthalpy [1]: -18.4 kcal/mol | Tm [2]: 42.2 °C

GATCTTGGCAAGATC ((((((...))))))
folding enthalpy [1]: -46.1 kcal/mol | Tm [2]: 48.2 °C

GCTGACGGAAACGCCAAC (.((.((....)).)).)
folding enthalpy [1]: -14.1 kcal/mol | Tm [2]: 25.9 °C

GATCTCGGTAGAGATC ((((((....))))))
folding enthalpy [1]: -32.7 kcal/mol | Tm [2]: 66.5 °C

GTCGATGGAAACATCGAC (((((((....)))))))
folding enthalpy [1]: -44.8 kcal/mol | Tm [2]: 67.3 °C

GGAGGTGGAAACGTCTCC ((((..(....)..))))
folding enthalpy [1]: -18.4 kcal/mol | Tm [2]: 35.9 °C

GCTTACGAAAGTAGCAGC ((((((....)))..)))
folding enthalpy [1]: -18.4 kcal/mol | Tm [2]: 38.1 °C

GAATTAGAAATAATTC ((((((....))))))
folding enthalpy [1]: -18.5 kcal/mol | Tm [2]: 33.3 °C

GATCCATTGTGGATC ((((((...))))))
folding enthalpy [1]: -38.8 kcal/mol | Tm [2]: 51.7 °C

GTGGCAGGAAACTGCTAC ((.((((....)))).))
folding enthalpy [1]: -26.4 kcal/mol | Tm [2]: 53.1 °C

CGACCGGAAACGGCCTCG ((((((....)))..)))
folding enthalpy [1]: -11.9 kcal/mol | Tm [2]: 30.2 °C

TTTTCGAAAGAAAA (((((....)))))
folding enthalpy [1]: -15.1 kcal/mol | Tm [2]: 37.8 °C

GGGAATGGAAACATTCCC (((((((....)))))))
folding enthalpy [1]: -54.2 kcal/mol | Tm [2]: 62 °C

GATCGAAAGTTCGATC ((((((....))))))
folding enthalpy [1]: -36.2 kcal/mol | Tm [2]: 50.4 °C

GTGATTGGAAACAATCGC (.(((((....))))).)
folding enthalpy [1]: -40.7 kcal/mol | Tm [2]: 49.1 °C

GATTCAGAAATGAATC ((((((....))))))
folding enthalpy [1]: -25.8 kcal/mol | Tm [2]: 46.7 °C

GTGGACGGAAACGTCTGC (..((((....))))..)
folding enthalpy [1]: -15.8 kcal/mol | Tm [2]: 49.2 °C

GGCTTGGGAAACCAGGCC (((.(((....))).)))
folding enthalpy [1]: -49 kcal/mol | Tm [2]: 56.1 °C

GAGGAGACGAAAGTCCTC (((..(((....))))))
folding enthalpy [1]: -15.5 kcal/mol | Tm [2]: 40.8 °C

GTGCTTCGAAAGAAACAC (((.(((....))).)))
folding enthalpy [1]: -36 kcal/mol | Tm [2]: 45.6 °C

GGTTGCCGAAAGGCTACC (((.(((....))).)))
folding enthalpy [1]: -29.6 kcal/mol | Tm [2]: 61.8 °C

CGATACGGAAACGTCTCG (((.(((....))).)))
folding enthalpy [1]: -33.7 kcal/mol | Tm [2]: 42 °C

GCTGCCGGAAACAGCAGC (((((.(....).)))))
folding enthalpy [1]: -34.1 kcal/mol | Tm [2]: 53.8 °C

GATCCAAAAATGGATC ((((((....))))))
folding enthalpy [1]: -26.4 kcal/mol | Tm [2]: 42.9 °C

GCCAACGAAAGTTCGGC ((((((....))).)))
folding enthalpy [1]: -26.3 kcal/mol | Tm [2]: 51.2 °C

GCCGACACGAAAGTGGGC (((..(((....))))))
folding enthalpy [1]: -24.5 kcal/mol | Tm [2]: 53.1 °C

GTAAACGAAAGTTCTTAC ((((((....)))..)))
folding enthalpy [1]: -11 kcal/mol | Tm [2]: 24.7 °C

GCGGTCGGAAACGGTCGC (((..((....))..)))
folding enthalpy [1]: -25.1 kcal/mol | Tm [2]: 52.2 °C

GTGATCCGAAAGGACAC (((.(((....))))))
folding enthalpy [1]: -22.5 kcal/mol | Tm [2]: 50.7 °C

GATCAGTTAGCTGATC ((((((....))))))
folding enthalpy [1]: -40.2 kcal/mol | Tm [2]: 53.1 °C

GGAAACCGAAAGGTATCC (((.(((....))).)))
folding enthalpy [1]: -22.7 kcal/mol | Tm [2]: 48.4 °C

GATCTCCGGGGAGATC ((((((....))))))
folding enthalpy [1]: -43.9 kcal/mol | Tm [2]: 55.7 °C

GCGTGGGGACGC ((((....))))
folding enthalpy [1]: -21.1 kcal/mol | Tm [2]: 52.6 °C

GATCAAATGATTGATC ((((((....))))))
folding enthalpy [1]: -26.2 kcal/mol | Tm [2]: 35.8 °C

GTTGTCGAAAGACCAAC ((((((....))).)))
folding enthalpy [1]: -20.4 kcal/mol | Tm [2]: 38 °C

GATCAGCCTACTGATC ((((((....))))))
folding enthalpy [1]: -35.2 kcal/mol | Tm [2]: 49.9 °C

GGTTTAGGAAACTAGACC (((.(((....))).)))
folding enthalpy [1]: -30.2 kcal/mol | Tm [2]: 37.5 °C

GGCCGCGAAAGCGACGCC ((((((....)))..)))
folding enthalpy [1]: -16.9 kcal/mol | Tm [2]: 66.4 °C

GCGATTGCTCGC ((((....))))
folding enthalpy [1]: -14.3 kcal/mol | Tm [2]: 52.5 °C

GGGCTAGGAAACTAGTCC ((.((((....)))).))
folding enthalpy [1]: -37.6 kcal/mol | Tm [2]: 52.4 °C

GTAAACGAAAGTTTATAC ((((((....)))..)))
folding enthalpy [1]: -13.4 kcal/mol | Tm [2]: 37.1 °C

GATCGACGCCTCGATC ((((((....))))))
folding enthalpy [1]: -43.6 kcal/mol | Tm [2]: 51.6 °C

GGCGCTCGAAAGAGGGCC (((.(((....))).)))
folding enthalpy [1]: -39.6 kcal/mol | Tm [2]: 68.4 °C

GGAGACGAAAGTCATTCC ((((((....)))..)))
folding enthalpy [1]: -12 kcal/mol | Tm [2]: 29.6 °C

GACCGAGAAATCGGTC ((((((....))))))
folding enthalpy [1]: -34.4 kcal/mol | Tm [2]: 59.6 °C

GAGCATCCGAAAGGACTC (((..(((....))))))
folding enthalpy [1]: -10.8 kcal/mol | Tm [2]: 27.5 °C

GGTAGCGAAAGCTCACC ((((((....))).)))
folding enthalpy [1]: -16.8 kcal/mol | Tm [2]: 48.2 °C

GGTAACGAAAGTTCAACC ((((((....)))..)))
folding enthalpy [1]: -11 kcal/mol | Tm [2]: 27.7 °C

From the array DNA melting data of Ke et al. (doi:10.1101/2024.01.08.574731)
